High-throughput results as filed in PubChem BioAssay.
Compounds with a hit are over-represented: about 3% of the library has one in this group of screens.
H9c2 protect: modulators protecting cardiomyocytes from myocardial damage | H9c2 cardiomyocytes, H2O2 injury protection, ATPLite, 2 h | 360,000 tested, 0.63% active | protection from H2O2 cell death, % at 20 µM;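 active = compounds giving at least 50% protection of heart cells from peroxide-induced death in the single-dose screen, raw or plate-pattern-corrected value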;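 also: 0% = DMSO wells with peroxide and 100% = DMSO wells without peroxide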
Myeloid diff MLP: myeloid differentiation induction | ER-HoxA9 myeloid progenitors, lysozyme-GFP differentiation, flow cytometry | calls only at 10 µM | 360,000 tested, 1% active | AID 624256;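 active = normalized GFP-positive differentiation at or above the plate's own cutoff, the solvent-only control mean plus 3 SD; inconclusive = no clear call, values can overlap the other calls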;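 also: cells exposed to compound for four days before flow analysis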
DSG3 Ab inh: inhibitors of pemphigus antibody binding to human desmoglein-3; DSG3-coupled beads, scFv-anti-DSG3-GFP binding, flow cytometry; hits give low values; 310,000 tested, 0.48% active; P32926; binding (percent of control), % at 10 µM;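 active = binding more than 3 SD below its plate's average and above zero; inconclusive = below that plate limit but binding exactly zero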;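 also: hits lower antibody fragment binding to DSG3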
Exocytosis inh: blocks lytic granule exocytosis; TALL-104 LAMP-1 surface exposure, flow cytometry; cells stimulated with thapsigargin and PMA; inhibition, % at 10 µM; 360,000 tested, 0.66% active;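 active = inhibition above about 55%, limit read from the data; inconclusive = no clear call, values can overlap the other calls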
SENP1 FRET inh: SENP1 (human) catalytic domain inhibition; Q9P0U3; recombinant SENP1 catalytic domain, CyPet-SUMO1-YPet FRET cleavage; inhibition, % at 10 µM; 360,000 tested, 0.21% active; AID 624204;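 active = inhibition at least 30% at 10 µM, raw YFP signal under a set limit, fluorescence ratio 0.5 to 1.5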;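 also: 0% = enzyme with DMSO and 100% = no enzyme wells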
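system = hSENP1 catalytic domain, recombinant | reagent = SFCypet-SUMO1-SFYpet substrate at 25 nM | doses = one dose per compound, 10 µM, 0.5% DMSO | incubation = enzyme reaction for 50 min at room temperature, dark | measured by = FRET, CFP and YFP emission | controls = no-enzyme low, enzyme-DMSO high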
HNF4A DNA FP: change in binding of human HNF4 alpha to DNA. HNF4a-FITC DNA binding, fluorescence polarization, 1 h. 360,000 tested, 0.3% active. activity change, % at 10 µM. P41235; in the data active = activity change above about 30%, passing the limit was not always enough
Target sequence (P41235 whole entry, looked up): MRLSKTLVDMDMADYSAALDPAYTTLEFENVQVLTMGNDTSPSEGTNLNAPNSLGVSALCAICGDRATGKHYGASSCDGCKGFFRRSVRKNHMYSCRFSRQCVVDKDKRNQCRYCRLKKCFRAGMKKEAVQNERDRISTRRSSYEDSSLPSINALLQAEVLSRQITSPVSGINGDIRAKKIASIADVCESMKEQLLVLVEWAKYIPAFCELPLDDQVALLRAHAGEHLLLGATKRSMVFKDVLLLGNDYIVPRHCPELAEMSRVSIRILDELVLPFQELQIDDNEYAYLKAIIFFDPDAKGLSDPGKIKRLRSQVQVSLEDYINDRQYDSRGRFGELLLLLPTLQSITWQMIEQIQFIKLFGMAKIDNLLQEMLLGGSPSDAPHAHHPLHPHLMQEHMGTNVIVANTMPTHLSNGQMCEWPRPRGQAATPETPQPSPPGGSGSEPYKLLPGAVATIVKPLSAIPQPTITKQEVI
An asterisk follows results filed as active; i = inactive; u = inconclusive; x = no result shown; + = active, no number.

SMILES	H9c2 protect	Myeloid diff MLP	DSG3 Ab inh	Exocytosis inh	SENP1 FRET inh	HNF4A DNA FP
O=C(CCc1nc2ccccc2c(=O)[nH]1)OCc1ccc(-c2ccccc2)cc1	27.4	i	7.9*	5.5	-3.3	-0.4
CSc1nc2sc3c(c2c(=O)[nH]1)CCC3	52.0*	i	93.5	-2.3	-1.7	2.4
Cc1cccc(NC(=O)C(C)SCc2nc3sc4c(c3c(=O)[nH]2)CCCC4)n1 (centres undefined)	0.5	+	108.9	5.3	11.6	16.5
COc1ccc([C@H]2CN(c3ccccc3)C(=O)[C@@H]2CC(=O)Nc2ccccc2)cc1	7.0	i	104.6	-15.0	2.6	0.8
CC(C(=O)O)N1C(=O)/C(=C/C=C/c2ccco2)SC1=S (centres undefined)	-0.4	i	69.1*	5.4	36.2	-46.5
COc1ccc(S(=O)(=O)N2CCCCC2)cc1NC(=O)c1cccc(S(=O)(=O)N2CCOCC2)c1	4.6	i	104.5	1.0	0.3	-0.2
COc1cccc(OCc2cc(C(=O)N(C)C3CCOCC3)no2)c1	5.0	+	98.2	0.2	-2.0	1.0
Cc1ccccc1OCC(=O)NNC(=O)CN1C(=O)c2ccccc2C1=O	7.0	i	102.2	-3.1	0.7	-1.2
Cc1ccc([C@H]2N[C@]3(CCCN(Cc4ccc(C(F)(F)F)cc4)C3=O)[C@H]3C(=O)N(Cc4ccccc4)C(=O)[C@@H]23)cc1	5.4	i	104.2	-0.4	-0.4	0.4
CCOC(=O)COc1ccc2c3c(c(=O)oc2c1)CCCC3	54.8*	i	96.3	0.3	-0.5	-2.6
Cc1onc(-c2c(F)cccc2Cl)c1C(=O)OCC(=O)N(C)c1ccccc1	-3.2	i	105.5	1.8	1.3	4.0
Cc1cc(NC(=O)c2cnn3c(C(F)(F)F)cc(-c4ccccc4)nc23)no1	93.4*	i	98.3	8.0	-1.1	-0.7
CCC(C)N(C(=O)CN1C(=O)NC2(CCc3ccccc32)C1=O)C1CCS(=O)(=O)C1 (centres undefined)	-0.7	i	106.4	1.6	-21.0	-0.8
Cc1nc(SCC2(C)CC2(Cl)Cl)n[nH]1 (centres undefined)	1.7	i	93.5	3.5	0.6	-2.9
CCCCCN1C=CC=C/C1=C\C=C(C#N)C#N	0.9	i	104.8	2.9	9.7	10.8
CCCCN1C=C(C(=O)OC)C(c2ccccc2C(F)(F)F)C(C(=O)OC)=C1	-15.2	i	-28.3*	0.8	-21.9	1.5
CC(C)(C)NC(=O)CSc1nc(O)cc(=O)n1-c1ccccc1F	9.5	i	x	-2.9	7.4	78.2*
Cc1nonc1OCCCNc1ccc([N+](=O)[O-])cc1Cl	-5.3	+	202.8	-3.6	-2.6	4.7
COCCNC(=O)c1cc2c(-c3ccccc3F)nn(C)c2s1	6.3	i	101.7	-2.9	1.0	1.5
O=C(NNc1c2ccccc2nc2ccccc12)c1ccc(O)cc1O	33.7	x	103.4	2.1	-58.7	2.5
CN(C)S(=O)(=O)c1cccc(NC(=O)COC(=O)c2cc3ccccc3oc2=O)c1	-7.2	i	71.2*	0.1	-2.5	6.7
COc1ccc(CC(=O)Nc2cccc(-c3nnc(-c4ccc(C)cc4)o3)c2)cc1OC	3.7	i	100.6	88.2*	0.9	7.4
CCC(=O)N1CCN(c2ccccc2NC(=O)c2ccc(-c3cccc([N+](=O)[O-])c3)o2)CC1	107.1*	i	84.2	2.3	-1.1	-3.3
O=S(=O)(Nc1nccs1)c1ccc(NS(=O)(=O)c2c(F)cc(F)c(Cl)c2F)cc1	0.9	i	91.0	-5.2	-0.8	3.9
CCC(=O)OCCNc1cc(SCCC(=O)OC)c2nonc2c1[N+](=O)[O-]	54.5*	i	93.9	2.4	-28.3	2.4
SMILES	H9c2 protect	Myeloid diff MLP	DSG3 Ab inh	Exocytosis inh	SENP1 FRET inh	HNF4A DNA FP
CCCn1c(NC(=O)c2ccc(Br)cc2)nc2ccccc21	2.4	i	84.9*	1.3	0.5	0.0
COc1ccc(NC(=O)C2Cc3c(-c4ccc(NC(C)=O)cc4)ccnc3O2)cn1 (centres undefined)	16.5	i	x	-2.1	-2.1	-9.3
CC(C)(C)C(=O)Nc1cccc(-c2nnc(-c3cccc(NC(=O)C(C)(C)C)c3)o2)c1	64.1*	i	102.6	6.9	-2.8	1.5
CCOc1cc(/C=C/c2ccc3cccc([N+](=O)[O-])c3n2)ccc1OCC(=O)N(C)C	56.6*	i	103.8	-0.3	7.0	0.3
COc1cccc2c1C(=O)c1c(O)c3c(c(O)c1C2=O)C[C@@](O)(C(=O)CO)C[C@@H]3O[C@H]1C[C@H](N)[C@H](O)[C@H](C)O1	-9.7	u	x	-4.0	96.6*	-48.6
CC12CCC3C(CCC4CC(O)CCC43C)C1CC(O)C2 (centres undefined)	49.8*	i	94.9	0.7	1.3	1.0
Cc1ccc(NC(=S)N(CCCN2CCCC2)Cc2cccn2Cc2ccc(Cl)cc2)cc1C	-17.7	i	88.0	80.6*	1.0	9.2
Cc1cccc(C#CC2=CC(=O)CC(C)(C)C2)c1	-17.3	i	x	-1.9	0.9	0.7
COc1ccc(C)cc1N(CC(=O)N1CCCCCC1)S(=O)(=O)c1ccccc1	0.5	i	118.1	12.4	-2.4	-1.7
COc1ccc([N+](=O)[O-])cc1NC(=O)C(C)OC(=O)C1CCC1 (centres undefined)	-0.7	i	98.0	-2.3	0.6	-0.1
Nc1ccc2nc(-c3ccccc3)cnc2c1	-7.2	+	101.9	11.3	-39.5	-35.6
O=C(c1ccncc1)N(Cc1ccccc1)Cc1nc2ccccc2c(=O)[nH]1	13.1	+	112.3	-3.7	2.3	1.3
CC(C)COc1nc2ccccc2c(=O)n1OCC(=O)O	57.8*	i	97.9	0.2	-0.9	0.4
O=C(O)c1ccccc1-c1ccc(/C=c2\sc3nc4cc(Br)cnc4n3c2=O)o1	-2.5	i	43.4*	-8.4	-23.4	-5.0
Cc1ccc(OCCC(=O)OCC(=O)Nc2cc(S(=O)(=O)N(C)C)ccc2C)cc1	-13.6	+	99.1	1.3	-0.1	5.2
CN=C(Nc1ccccc1)SC1CC(=O)N(c2ccc(C(=O)OC)cc2)C1=O (centres undefined)	-0.4	i	101.7	-3.0	-0.1	1.6
Cc1sc(NC(=O)c2sc3nc4c(C)cccc4cc3c2N)c(C#N)c1C	0.5	+	93.5	3.4	-21.6	20.8
COc1cc(/C=N/NC(=O)c2ccc(COc3ccccc3Cl)o2)cc(Br)c1O	-4.2	i	93.3	2.3	13.9	7.8
C=CCN=c1scc(-c2ccccc2)n1/N=C/c1ccccn1	-18.3	+	114.1	1.9	-37.5	-4.9
CC(CC(=O)NCc1ccc(Cl)cc1)c1ccccc1 (centres undefined)	4.3	i	112.3	5.8	0.1	-0.7
CN(C)CCNc1ncnc2c1sc1nc(-c3ccccc3)c3c(c12)CCCC3	-17.5	+	115.3	29.6	-57.8	22.3
O=C(/C=C/c1ccco1)Nc1nnc(-c2ccco2)s1	13.3	+	97.8	3.9	-3.1	-2.5
O=C(c1cc(COc2cccc(C(F)(F)F)c2)on1)N1CCC(c2ccncc2)CC1	-12.9	u	92.3	7.6	0.4	0.6
